Source: ChEMBL document CHEMBL4715736, “Identification of anticancer agents based on the thieno[2,3-b]pyridine and 1H-pyrazole molecular scaffolds” (2016)

Legend:
Format in all cases: functional
SF-268 [1] = test: Growth inhibition of human SF-268 cells assessed as cell growth at 0.01 uM incubated for 48 hrs by sulforhodamine B assay relative to control; conditions: read-out: Activity
SF-295 = test: Growth inhibition of human SF-295 cells assessed as cell growth at 0.01 uM incubated for 48 hrs by sulforhodamine B assay relative to control; conditions: read-out: Activity
U-251 [2] = test: Growth inhibition of human U-251 cells assessed as cell growth at 0.01 uM incubated for 48 hrs by sulforhodamine B assay relative to control; conditions: read-out: Activity
SK-MEL-5 = test: Growth inhibition of human SK-MEL-5 cells assessed as cell growth at 0.01 uM incubated for 48 hrs by sulforhodamine B assay relative to control; conditions: read-out: Activity
NCI/ADR-RES [3] = test: Growth inhibition of human NCI/ADR-RES cells assessed as cell growth at 0.01 uM incubated for 48 hrs by sulforhodamine B assay relative to control; conditions: read-out: Activity
SK-OV-3 = test: Growth inhibition of human SK-OV-3 cells assessed as cell growth at 0.01 uM incubated for 48 hrs by sulforhodamine B assay relative to control; conditions: read-out: Activity
TK-10 = test: Growth inhibition of human TK-10 cells assessed as cell growth at 0.01 uM incubated for 48 hrs by sulforhodamine B assay relative to control; conditions: read-out: Activity
MCF7 = test: Growth inhibition of human MCF7 cells assessed as cell growth at 0.01 uM incubated for 48 hrs by sulforhodamine B assay relative to control; conditions: read-out: Activity
Hs-578T [4] = test: Growth inhibition of human Hs-578T cells assessed as cell growth at 0.01 uM incubated for 48 hrs by sulforhodamine B assay relative to control; conditions: read-out: Activity
NCI-H23 [5] = test: Growth inhibition of human NCI-H23 cells assessed as cell growth at 0.1 uM incubated for 48 hrs by sulforhodamine B assay relative to control; conditions: read-out: Activity
HCT-116 = test: Growth inhibition of human HCT-116 cells assessed as cell growth at 0.1 uM incubated for 48 hrs by sulforhodamine B assay relative to control; conditions: read-out: Activity
KM12 = test: Growth inhibition of human KM12 cells assessed as cell growth at 0.1 uM incubated for 48 hrs by sulforhodamine B assay relative to control; conditions: read-out: Activity
U-251 [6] = test: Growth inhibition of human U-251 cells assessed as cell growth at 0.1 uM incubated for 48 hrs by sulforhodamine B assay relative to control; conditions: read-out: Activity
PC-3 = test: Growth inhibition of human PC-3 cells assessed as cell growth at 0.1 uM incubated for 48 hrs by sulforhodamine B assay relative to control; conditions: read-out: Activity
K562 [7] = test: Growth inhibition of human K562 cells assessed as cell growth at 1 uM incubated for 48 hrs by sulforhodamine B assay relative to control; conditions: read-out: Activity
NCI-H23 [8] = test: Growth inhibition of human NCI-H23 cells assessed as cell growth at 1 uM incubated for 48 hrs by sulforhodamine B assay relative to control; conditions: read-out: Activity
SF-268 [9] = test: Growth inhibition of human SF-268 cells assessed as cell growth at 1 uM incubated for 48 hrs by sulforhodamine B assay relative to control; conditions: read-out: Activity
Malme-3M [10] = test: Growth inhibition of human Malme-3M cells assessed as cell growth at 1 uM incubated for 48 hrs by sulforhodamine B assay relative to control; conditions: read-out: Activity
NCI/ADR-RES [11] = test: Growth inhibition of human NCI/ADR-RES cells assessed as cell growth at 1 uM incubated for 48 hrs by sulforhodamine B assay relative to control; conditions: read-out: Activity
ACHN = test: Growth inhibition of human ACHN cells assessed as cell growth at 1 uM incubated for 48 hrs by sulforhodamine B assay relative to control; conditions: read-out: Activity
UO-31 = test: Growth inhibition of human UO-31 cells assessed as cell growth at 1 uM incubated for 48 hrs by sulforhodamine B assay relative to control; conditions: read-out: Activity
K562 [12] = test: Growth inhibition of human K562 cells assessed as cell growth at 100 uM incubated for 48 hrs by sulforhodamine B assay relative to control; conditions: read-out: Activity
NCI-H23 [13] = test: Growth inhibition of human NCI-H23 cells assessed as cell growth at 100 uM incubated for 48 hrs by sulforhodamine B assay relative to control; conditions: read-out: Activity
HCC 2998 = test: Growth inhibition of human HCC 2998 cells assessed as cell growth at 100 uM incubated for 48 hrs by sulforhodamine B assay relative to control; conditions: read-out: Activity
Procedure, shortened: (§1)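 NCI Developmental Therapeutics Program NCI60 panel. Compounds that were active in the 10 µM one-dose screen went on to dose–response testing. Growth at each concentration is expressed relative to untreated control (100%). GI50 (concentration giving 50% of maximal inhibition of proliferation) and TGI (concentration giving total growth inhibition) were derived from the curves.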

LOX IMVI = test: Growth inhibition of human LOX IMVI cells assessed as cell growth at 100 uM incubated for 48 hrs by sulforhodamine B assay relative to control; conditions: read-out: Activity
OVCAR-4 = test: Growth inhibition of human OVCAR-4 cells assessed as cell growth at 100 uM incubated for 48 hrs by sulforhodamine B assay relative to control; conditions: read-out: Activity
DU-145 = test: Growth inhibition of human DU-145 cells assessed as cell growth at 100 uM incubated for 48 hrs by sulforhodamine B assay relative to control; conditions: read-out: Activity; procedure, shortened: as §1
HOP-62 = test: Growth inhibition of human HOP-62 cells incubated for 48 hrs by sulforhodamine B assay
Procedure, shortened: (§2)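 NCI60 panel at the NCI Developmental Therapeutics Program. Only compounds active in the 10 µM screen went to dose-response testing. GI50, the concentration giving 50% of maximal inhibition of proliferation, and TGI, the concentration giving total growth inhibition, were derived from the dose-response curves.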

HOP-92 = test: Growth inhibition of human HOP-92 cells incubated for 48 hrs by sulforhodamine B assay; procedure, shortened: as §2
NCI-H322M = test: Growth inhibition of human NCI-H322M cells incubated for 48 hrs by sulforhodamine B assay; conditions: for CC50: read-out: LC50 (the source's name); procedure, shortened: as §2
NCI-H460 = test: Growth inhibition of human NCI-H460 cells incubated for 48 hrs by sulforhodamine B assay; procedure, shortened: as §2
Malme-3M [14] = test: Growth inhibition of human Malme-3M cells incubated for 48 hrs by sulforhodamine B assay; procedure, shortened: as §2
SK-MEL-28 = test: Growth inhibition of human SK-MEL-28 cells incubated for 48 hrs by sulforhodamine B assay
Procedure, shortened: (§3)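 NCI DTP 60-line human tumour panel. Dose-response curves were run only for ligands active in the initial 10 µM screen. GI50 (concentration giving 50% of maximal inhibition of proliferation) and TGI (concentration giving total growth inhibition) were derived from these curves.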

OVCAR-8 = test: Growth inhibition of human OVCAR-8 cells incubated for 48 hrs by sulforhodamine B assay; conditions: for CC50: read-out: LC50 (the source's name); procedure, shortened: as §3
Hs-578T [15] = test: Growth inhibition of human Hs-578T cells incubated for 48 hrs by sulforhodamine B assay; conditions: for CC50: read-out: LC50 (the source's name); procedure, shortened: as §2

## COc1cccc(NC(=O)c2sc3nc4c(cc3c2N)CN(Cc2ccccc2)CC4)c1
SF-268 [1]
  growth at 0.01 µM: 99%
SF-295
  growth at 0.01 µM: 87%
U-251 [2]
  growth at 0.01 µM: 99%
SK-MEL-5
  growth at 0.01 µM: 99%
NCI/ADR-RES [3]
  growth at 0.01 µM: 102%
SK-OV-3
  growth at 0.01 µM: 92%
TK-10
  growth at 0.01 µM: 104%
MCF7
  growth at 0.01 µM: 88%
Hs-578T [4]
  growth at 0.01 µM: 88%
NCI-H23 [5]
  growth at 0.1 µM: 101%
HCT-116
  growth at 0.1 µM: 96%
KM12
  growth at 0.1 µM: 98%
U-251 [6]
  growth at 0.1 µM: 98%
PC-3
  growth at 0.1 µM: 88%
K562 [7]
  growth at 1 µM: 31%
NCI-H23 [8]
  growth at 1 µM: 89%
SF-268 [9]
  growth at 1 µM: 91%
Malme-3M [10]
  growth at 1 µM: 57%
NCI/ADR-RES [11]
  growth at 1 µM: 63%
ACHN
  growth at 1 µM: 92%
UO-31
  growth at 1 µM: 77%
K562 [12]
  growth at 100 µM: 8%
NCI-H23 [13]
  growth at 100 µM: -19%
HCC 2998
  growth at 100 µM: 9%
LOX IMVI
  growth at 100 µM: -15%
OVCAR-4
  growth at 100 µM: -32%
DU-145
  growth at 100 µM: -61%
HOP-62
  GI50: 1.83 µM
  LC50: 41.1 µM
  TGI: 6.47 µM
HOP-92
  GI50: 2.21 µM
  LC50 (concentration killing 50% of the starting cells): > 100 µM
  TGI: 24.1 µM
NCI-H322M
  GI50: 25.2 µM
  TGI: > 100 µM
  CC50: > 100 µM
NCI-H460
  GI50: 4.18 µM
  LC50: > 100 µM
  TGI: 30.9 µM
Malme-3M [14]
  GI50: 1.43 µM
  LC50: > 100 µM
  TGI: 16.6 µM
SK-MEL-28
  GI50: 2.8 µM
  LC50: > 100 µM
  TGI: 29.7 µM
OVCAR-8
  GI50: 4.45 µM
  TGI: 85.2 µM
  CC50: > 100 µM
Hs-578T [15]
  GI50: 2.14 µM
  TGI: 23 µM
  CC50: > 100 µM

## CCc1cccc(C)c1NC(=O)c1sc2nc3c(cc2c1N)C(=O)CCC3
SF-268 [1]
  growth at 0.01 µM: 97%
SF-295
  growth at 0.01 µM: 89%
U-251 [2]
  growth at 0.01 µM: 94%
SK-MEL-5
  growth at 0.01 µM: 92%
NCI/ADR-RES [3]
  growth at 0.01 µM: 100%
MCF7
  growth at 0.01 µM: 83%
Hs-578T [4]
  growth at 0.01 µM: 93%
NCI-H23 [5]
  growth at 0.1 µM: 100%
HCT-116
  growth at 0.1 µM: 96%
KM12
  growth at 0.1 µM: 92%
U-251 [6]
  growth at 0.1 µM: 90%
PC-3
  growth at 0.1 µM: 87%
K562 [7]
  growth at 1 µM: 16%
NCI-H23 [8]
  growth at 1 µM: 42%
SF-268 [9]
  growth at 1 µM: 54%
Malme-3M [10]
  growth at 1 µM: 31%
NCI/ADR-RES [11]
  growth at 1 µM: 33%
ACHN
  growth at 1 µM: 44%
UO-31
  growth at 1 µM: 37%
K562 [12]
  growth at 100 µM: -52%
NCI-H23 [13]
  growth at 100 µM: 14%
HCC 2998
  growth at 100 µM: 10%
LOX IMVI
  growth at 100 µM: 8%
OVCAR-4
  growth at 100 µM: 10%
DU-145
  growth at 100 µM: 9%
HOP-62
  GI50: 0.679 µM
  LC50: > 100 µM
  TGI: > 100 µM
HOP-92
  GI50: 0.446 µM
  LC50 (concentration killing 50% of the starting cells): > 100 µM
  TGI: 70 µM
NCI-H322M
  TGI: > 100 µM
  CC50: > 100 µM
NCI-H460
  GI50: 0.355 µM
  LC50: > 100 µM
  TGI: 12.6 µM
Malme-3M [14]
  LC50: > 100 µM
  TGI: 97.2 µM
SK-MEL-28
  GI50: 0.133 µM
  LC50: > 100 µM
  TGI: > 100 µM
OVCAR-8
  GI50: 2.13 µM
  TGI: ≥ 100 µM
  CC50: > 100 µM
Hs-578T [15]
  TGI: > 100 µM
  CC50: > 100 µM
